Test results: ChEMBL document CHEMBL5653605, “Reduced VEGF production, angiogenesis, and vascular regrowth contribute to the antitumor properties of dual mTORC1/mTORC2 inhibitors” (Cancer Res, 2011)
The source made the active and inactive calls.

Tests used:
[1] = test system: Pancreatic islet cell carcinoma; assay: Antivascular activity against pancreatic islet cell carcinoma in RIP-Tag2 mouse assessed as reduction in CD31-positive tumor blood vessels at 200 mg/kg, po qd administered via gavage and measured after 7 days by immunohistochemical staining based fluorescence microscopic analysis relative to control; type: functional; set-up: scale not given: the % may be the effect or the level left; settings: time 7 day
How it was run: (§1)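 For 7 days, RIP-Tag2 mice, 9–10 weeks old, received 75 mg/kg gavage BID, 200 mg/kg gavage QD, or 20 mg/kg ip QD. Perfusion-fixed tumors cut at 60–80 µm and stained for CD31 and type IV collagen basement membrane. Vessel area density from fluorescence images with threshold 30–50; sprouts and empty basement membrane sleeves examined by confocal microscopy. 3–8 mice/group; ANOVA, Fisher PLSD.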

[2] = test system: Pancreatic islet cell carcinoma; assay: Antivascular activity against pancreatic islet cell carcinoma in RIP-Tag2 mouse assessed as appearance of empty basement membrane sleeves at 200 mg/kg, po qd administered via gavage and measured after 7 days by immunohistochemical staining based fluorescence microscopic analysis; type: functional, organism-based; settings: time 7.0 day; how it was run: as §1
[3] = test system: Pancreatic islet cell carcinoma; assay: Antivascular activity against pancreatic islet cell carcinoma in RIP-Tag2 mouse assessed as reduction in vascular sprouts at 200 mg/kg, po qd administered via gavage and measured after 7 days by immunohistochemical staining based fluorescence microscopic analysis relative to control; type: functional; set-up: scale not given: the % may be the effect or the level left; settings: time 7 day; how it was run: as §1
[4] = test system: Pancreatic islet cell carcinoma; assay: (§2) Antivascular activity in pancreatic islet cell carcinoma in RIP-Tag2 mouse assessed as reduction in intratumoral hemorrhage by measuring reduction in TER-119 immunoreactivity at 200 mg/kg, po qd administered via gavage and measured after 7 days by confocal microscopic analysis relative to control; type: functional; set-up: scale not given: the % may be the effect or the level left; settings: time 7 day
How it was run: (§3)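 Regrowth design in 10-week-old RIP-Tag2 mice: OSI-930 200 mg/kg gavage QD for 7 days, then 4 days of vehicle, 75 mg/kg gavage BID, or 20 mg/kg ip QD; controls received vehicle for 11 days. Perfusion-fixed sections stained for CD31 for vessel density or for the erythrocyte marker TER-119, quantified by confocal microscopy. 3–8 mice/group; ANOVA, Fisher PLSD.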

[5] = test system: Pancreatic islet cell carcinoma; assay: as §2, with “gavage for 7 days followed by cessation” for “gavage”, “4” for “7”; type: functional; set-up: scale not given: the % may be the effect or the level left; settings: time 7 day; how it was run: as §3
[6] = test system: Pancreatic islet cell carcinoma; assay: Additive antitumor activity in pancreatic islet cell carcinoma in RIP-Tag2 mouse assessed as reduction in proliferation by measuring reduction in phospho-histone H3 level at 100 mg/kg, po qd administered via gavage for 4 days in presence of OXA-01 by immunohistochemistry analysis; type: functional, organism-based; settings: time 4.0 day
How it was run: (§4)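 Perfusion-fixed tumor sections (60–80 µm) stained for phospho-histone H3 (proliferation) or activated caspase-3 (apoptosis) and quantified from confocal images. 3–8 mice/group; ANOVA, Fisher PLSD.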

[7] = test system: Pancreatic islet cell carcinoma; assay: Additive antitumor activity in pancreatic islet cell carcinoma in RIP-Tag2 mouse assessed as induction of apoptosis by measuring increase in activated caspase-3 level at 100 mg/kg, po qd administered via gavage for 4 days in presence of OXA-01 by immunohistochemistry analysis relative to control; type: functional; settings: time 4 day; how it was run: as §4
[8] = test system: Pancreatic islet cell carcinoma; assay: Antitumor activity in pancreatic islet cell carcinoma in RIP-Tag2 mouse assessed as induction of apoptosis by measuring increase in activated caspase-3 level at 100 mg/kg, po qd administered via gavage for 4 days in presence of rapamycin by immunohistochemistry analysis; type: functional, organism-based; settings: time 4.0 day; how it was run: as §4
[9] = molecular target: Vascular endothelial growth factor receptor 2 (Homo sapiens, UniProt P35968)
[10] = molecular target: RAC-alpha serine/threonine-protein kinase (Homo sapiens) (UniProt P31749); assay: Inhibition of AKT phosphorylation at Ser 473 site in serum deprived/insulin stimulated human OVCAR-3 cells harboring PTEN and wild type PI3K at 0.001 to 10 uM preincubated for 2 hrs followed by insulin stimulation and measured immediately by Western blot analysis; type: cell-based; settings: dose 0.001-10 µM
[11] = molecular target: Proline-rich AKT1 substrate 1 (Homo sapiens) (UniProt Q96B36); assay: Inhibition of PRAS40 phosphorylation at Ser 246 residue in serum deprived/insulin stimulated human OVCAR-3 cells harboring PTEN and wild type PI3K at 0.001 to 10 uM preincubated for 2 hrs followed by insulin stimulation and measured immediately by Western blot analysis; type: cell-based; settings: dose 0.001-10 µM
[12] = molecular target: Eukaryotic translation initiation factor 4E-binding protein 1 (Homo sapiens) (UniProt Q13541); assay: Inhibition of 4E-BP1 phosphorylation at Ser 37/46 residues in serum deprived/insulin stimulated human OVCAR-3 cells harboring PTEN and wild type PI3K at 0.001 to 10 uM preincubated for 2 hrs followed by insulin stimulation and measured immediately by Western blot analysis; type: cell-based; settings: dose 0.001-10 µM
[13] = test system: OVCAR-3; assay: (§5) Inhibition of S6K phosphorylation at 235/236 residues in serum deprived/insulin stimulated human OVCAR-3 cells harboring PTEN and wild type PI3K at 0.001 to 10 uM preincubated for 2 hrs followed by insulin stimulation and measured immediately by Western blot analysis; type: cell-based; settings: dose 0.001-10 µM
[14] = test system: OVCAR-3; assay: as §5, with “S6K” for “S6K phosphorylation”, “PI3K assessed as inhibition of s6 substrate phosphorylation at […] residue” for “PI3K”; type: cell-based; settings: dose 0.001-10 µM
[15] = test system: Mus musculus; assay: In vivo inhibition of S6 phosphorylation at 235/236 residues in nu/nu CD-1 mouse xenografted with human GEO cells at 20 mg/kg administered for 12 days and measured 2 to 24 hrs post last dose by Western blot analysis; type: functional, organism-based; settings: time 290-312 hrs
How it was run: (§6)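 GEO s.c. xenografts in nu/nu CD-1 mice; 20 mg/kg for 12 days; tumors snap-frozen at 2, 8, 24 h, lysed in Triton X-100/HEPES pH 7.4 buffer with phosphatase inhibitors; phospho and total 4E-BP1 (37/46) or S6 (235/236) by Western blot; n=2.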

[16] = test system: Mus musculus; assay: In vivo inhibition of 4E-BP1 phosphorylation at Ser37/46 residues in nu/nu CD-1 mouse xenografted with human GEO cells at 20 mg/kg administered for 12 days and measured 2 to 24 hrs post last dose by Western blot analysis; type: functional, organism-based; settings: time 290-312 hrs; how it was run: as §6
[17] = test system: Mus musculus; assay: In vivo inhibition of AKT phosphorylation in RIP-Tag2 mouse with pancreatic islet cell carcinoma 20 mg/kg, ip qd measured after 7 days by immunohistochemistry; type: functional, organism-based; settings: time 7.0 day
How it was run: (§7)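 RIP-Tag2 mice, 9–10 weeks old, given 20 mg/kg QD ip for 7 days; perfusion-fixed, 60–80 µm tumor sections immunostained for phospho-4E-BP1, phospho-Akt or phospho-S6K together with CD31; fluorescence/confocal imaging; 3–8 mice per group.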

[18] = test system: Mus musculus; assay: In vivo inhibition of 4E-BP1 phosphorylation in RIP-Tag2 mouse with pancreatic islet cell carcinoma 20 mg/kg, ip qd measured after 7 days by immunohistochemistry; type: functional, organism-based; settings: time 7.0 day; how it was run: as §7
[19] = test system: Mus musculus; assay: In vivo inhibition of S6K phosphorylation in RIP-Tag2 mouse with pancreatic islet cell carcinoma 20 mg/kg, ip qd measured after 7 days by immunohistochemistry analysis; type: functional, organism-based; settings: time 7.0 day; how it was run: as §7
[20] = test system: Pancreatic islet cell carcinoma; assay: Antitumor activity against pancreatic islet cell carcinoma in RIP-Tag2 mouse assessed as reduction in VEGF production by measuring reduction in fluorescence in entire tumor at 20 mg/kg, ip qd measured after 7 days by immunohistochemical staining based confocal microscopic analysis relative to control; type: functional; set-up: scale not given: the % may be the effect or the level left; settings: time 7 day
How it was run: (§8)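 Treatment began in RIP-Tag2 mice at 9–10 weeks: 75 mg/kg gavage BID for 1, 4 or 7 days, or 20 mg/kg ip QD for 7 days; vehicle Labrifil or water. Tissue fixed by vascular perfusion and 60–80 µm sections stained for VEGF with CD31. VEGF fluorescence intensity measured over whole tumor, tumor cells, or tumor vessels. 3–8 mice/group; ANOVA, Fisher PLSD.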

[21] = test system: Pancreatic islet cell carcinoma; assay: (§9) Antitumor activity against pancreatic islet cell carcinoma in RIP-Tag2 mouse assessed as reduction in VEGF production by measuring reduction in tumor cell associated fluorescence intensity at 20 mg/kg, ip qd measured after 7 days by immunohistochemical staining based confocal microscopic analysis relative to control; type: functional; set-up: scale not given: the % may be the effect or the level left; settings: time 7 day; how it was run: as §8
[22] = test system: Pancreatic islet cell carcinoma; assay: as §9, with “tumor vessels” for “tumor cell”; type: functional; set-up: scale not given: the % may be the effect or the level left; settings: time 7 day; how it was run: as §8
[23] = test system: Pancreatic islet cell carcinoma; assay: Antitumor activity against pancreatic islet cell carcinoma in RIP-Tag2 mouse assessed as reduction in VEGF-A expression at 20 mg/kg, ip qd measured after 7 days by immunoprecipitation based densitometric analysis; type: functional, organism-based; settings: time 7.0 day
How it was run: (§10)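 VEGF in tumor lysates from treated RIP-Tag2 mice (9–10 weeks old at start; 75 mg/kg gavage BID or 20 mg/kg ip QD) measured with mouse angiogenesis antibody arrays, read as pixel density. 3–8 mice/group, SEM; ANOVA with Fisher PLSD.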

[24] = test system: Pancreatic islet cell carcinoma; assay: Antitumor activity against pancreatic islet cell carcinoma in RIP-Tag2 mouse assessed as reduction in VEGF-B expression at 20 mg/kg, ip qd measured after 7 days by immunoprecipitation based densitometric analysis; type: functional, organism-based; settings: time 7.0 day; how it was run: as §10
[25] = test system: Pancreatic islet cell carcinoma; assay: Antivascular activity against pancreatic islet cell carcinoma in RIP-Tag2 mouse assessed as reduction in CD31-positive tumor blood vessels at 20 mg/kg, ip qd measured after 7 days by immunohistochemical staining based fluorescence microscopic analysis; type: functional, organism-based; settings: time 7.0 day; how it was run: as §1
[26] = test system: Pancreatic islet cell carcinoma; assay: Antivascular activity against pancreatic islet cell carcinoma in RIP-Tag2 mouse assessed as appearance of empty basement membrane sleeves at 20 mg/kg, ip qd measured after 7 days by immunohistochemical staining based confocal microscopic analysis; type: functional, organism-based; settings: time 7.0 day; how it was run: as §1
[27] = test system: Pancreatic islet cell carcinoma; assay: Antivascular activity against pancreatic islet cell carcinoma in RIP-Tag2 mouse assessed as reduction in vascular sprouts at 20 mg/kg, ip qd measured after 7 days by immunohistochemical staining based fluorescence microscopic analysis relative to control; type: functional; set-up: scale not given: the % may be the effect or the level left; settings: time 7 day; how it was run: as §1
[28] = test system: Pancreatic islet cell carcinoma; assay: Antivascular activity in pancreatic islet cell carcinoma in RIP-Tag2 mouse assessed as suppression of tumor regrowth by measuring reduction in vessel density at 20 mg/kg, ip qd pretreated with OSI-930 for 7 days at 200 mg/kg, po followed by compound administration and measured after 4 days (reference value: 18%); type: functional; set-up: scale not given: the % may be the effect or the level left; settings: time 4 day; how it was run: as §3
[29] = test system: Pancreatic islet cell carcinoma; assay: Antivascular activity in pancreatic islet cell carcinoma in RIP-Tag2 mouse assessed as reduction in intratumoral hemorrhage by measuring reduction in TER-119 immunoreactivity at 20 mg/kg, ip qd pretreated with OSI-930 for 7 days at 200 mg/kg, po followed by compound administration and measured after 4 days by confocal microscopic analysis relative to control; type: functional; set-up: scale not given: the % may be the effect or the level left; settings: time 4 day; how it was run: as §3
[30] = test system: Pancreatic islet cell carcinoma; assay: Antitumor activity in pancreatic islet cell carcinoma in RIP-Tag2 mouse assessed as induction of apoptosis by measuring increase in activated caspase-3 level at 20 mg/kg, ip qd […] for 4 days in presence of OSI-930 by immunohistochemistry analysis; type: functional, organism-based; settings: time 4.0 day; how it was run: as §4

Chain of Eukaryotic translation initiation factor 4E-binding protein 1 (Homo sapiens) (Q13541 whole entry): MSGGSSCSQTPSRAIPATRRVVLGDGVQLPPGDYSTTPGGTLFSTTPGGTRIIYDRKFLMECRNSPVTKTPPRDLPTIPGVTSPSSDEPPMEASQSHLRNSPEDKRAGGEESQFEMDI
Chain of Vascular endothelial growth factor receptor 2 (P35968 whole entry): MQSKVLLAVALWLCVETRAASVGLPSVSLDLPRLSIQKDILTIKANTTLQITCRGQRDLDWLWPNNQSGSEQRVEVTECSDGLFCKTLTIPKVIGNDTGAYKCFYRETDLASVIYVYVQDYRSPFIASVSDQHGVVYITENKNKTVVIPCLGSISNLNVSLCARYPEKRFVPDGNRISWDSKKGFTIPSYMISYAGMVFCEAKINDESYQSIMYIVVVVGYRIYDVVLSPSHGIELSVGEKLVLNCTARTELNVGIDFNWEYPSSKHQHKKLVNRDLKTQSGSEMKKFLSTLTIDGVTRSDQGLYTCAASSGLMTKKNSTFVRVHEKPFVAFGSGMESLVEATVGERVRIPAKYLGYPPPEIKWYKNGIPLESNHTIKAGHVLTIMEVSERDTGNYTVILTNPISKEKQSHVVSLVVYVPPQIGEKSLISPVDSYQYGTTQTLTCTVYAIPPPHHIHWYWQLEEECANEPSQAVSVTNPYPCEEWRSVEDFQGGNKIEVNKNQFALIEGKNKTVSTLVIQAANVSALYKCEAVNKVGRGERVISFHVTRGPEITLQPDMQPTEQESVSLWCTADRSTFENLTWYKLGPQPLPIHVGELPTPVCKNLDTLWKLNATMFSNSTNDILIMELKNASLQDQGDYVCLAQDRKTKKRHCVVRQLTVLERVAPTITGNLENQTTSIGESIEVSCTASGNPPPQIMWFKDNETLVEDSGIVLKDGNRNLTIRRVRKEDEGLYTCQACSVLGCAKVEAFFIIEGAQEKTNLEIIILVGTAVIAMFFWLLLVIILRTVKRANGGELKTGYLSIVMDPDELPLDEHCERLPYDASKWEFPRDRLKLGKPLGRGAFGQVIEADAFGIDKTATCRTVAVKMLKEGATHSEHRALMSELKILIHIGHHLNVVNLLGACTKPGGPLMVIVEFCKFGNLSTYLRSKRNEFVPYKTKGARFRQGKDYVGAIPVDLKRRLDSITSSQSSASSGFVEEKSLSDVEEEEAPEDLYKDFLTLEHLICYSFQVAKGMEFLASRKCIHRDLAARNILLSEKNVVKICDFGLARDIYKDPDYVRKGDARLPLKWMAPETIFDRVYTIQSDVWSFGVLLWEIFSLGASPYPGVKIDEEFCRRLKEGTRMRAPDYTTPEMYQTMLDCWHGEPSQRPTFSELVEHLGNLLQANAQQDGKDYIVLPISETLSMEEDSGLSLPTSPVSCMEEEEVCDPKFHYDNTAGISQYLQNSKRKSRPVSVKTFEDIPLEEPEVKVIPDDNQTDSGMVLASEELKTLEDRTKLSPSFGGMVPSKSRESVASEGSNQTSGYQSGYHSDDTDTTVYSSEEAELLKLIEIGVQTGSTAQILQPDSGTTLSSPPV
Chain of RAC-alpha serine/threonine-protein kinase (Homo sapiens) (P31749 whole entry): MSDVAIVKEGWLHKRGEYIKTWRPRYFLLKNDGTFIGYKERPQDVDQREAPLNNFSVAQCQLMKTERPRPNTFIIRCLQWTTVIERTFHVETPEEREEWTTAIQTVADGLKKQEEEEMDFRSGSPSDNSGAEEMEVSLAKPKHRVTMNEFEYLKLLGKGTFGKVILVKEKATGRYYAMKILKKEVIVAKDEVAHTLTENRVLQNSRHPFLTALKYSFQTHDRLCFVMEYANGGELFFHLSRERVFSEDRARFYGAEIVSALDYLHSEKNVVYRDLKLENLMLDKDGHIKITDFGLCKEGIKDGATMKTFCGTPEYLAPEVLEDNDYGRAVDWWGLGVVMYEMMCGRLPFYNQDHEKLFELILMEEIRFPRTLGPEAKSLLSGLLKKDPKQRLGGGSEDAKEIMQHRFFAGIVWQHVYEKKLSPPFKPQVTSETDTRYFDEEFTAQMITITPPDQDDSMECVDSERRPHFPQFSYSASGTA

O=C(Nc1ccc(OC(F)(F)F)cc1)c1sccc1NCc1ccnc2ccccc12 [OSI-930]
Activity [1]: 61% | Activity [2]: Active | Activity [3]: 61% | Activity [4]: 72% | Activity [5]: 28% | Activity [6]: Active | Activity [7]: 700% | Activity [8]: inactive | IC50 [9]: 9 nM

CO[C@H]1C[C@@H]2CC[C@@H](C)[C@@](O)(O2)C(=O)C(=O)N2CCCC[C@H]2C(=O)O[C@H]([C@H](C)C[C@@H]2CC[C@@H](O)[C@H](OC)C2)CC(=O)[C@H](C)/C=C(\C)[C@@H](O)[C@@H](OC)C(=O)[C@H](C)C[C@H](C)/C=C/C=C/C=C/1C [SIROLIMUS]
inhibition [10]: inactive | inhibition [11]: inactive | inhibition [12]: inactive | inhibition [13]: Active | inhibition [14]: Active | inhibition [15]: Active | inhibition [16]: Active | inhibition [17]: inactive | inhibition [18]: inactive | inhibition [19]: Active | Activity [20]: 21% | Activity [21]: 34% | Activity [22]: 20% | Activity [23]: inactive | Activity [24]: inactive | Activity [25]: inactive | Activity [26]: inactive | Activity [27]: 21% | Activity [28]: 15% | Activity [29]: 48% | Activity [30]: inactive
